{"source": "ChEMBL document CHEMBL5678806", "about": "“NMS-P937, an orally available, specific small-molecule polo-like kinase 1 inhibitor with antitumor activity in solid and hematologic malignancies” (Mol Cancer Ther, 2012)", "key": {"[1]": {"assay": "Inhibition of AUR1 (unknown origin) in presence of [gamma-33P]ATP", "set-up": "species or system Homo sapiens"}, "[2]": {"target": "Fibroblast growth factor receptor 1 (Homo sapiens, UniProt P11362)", "sequence (P11362 whole entry)": "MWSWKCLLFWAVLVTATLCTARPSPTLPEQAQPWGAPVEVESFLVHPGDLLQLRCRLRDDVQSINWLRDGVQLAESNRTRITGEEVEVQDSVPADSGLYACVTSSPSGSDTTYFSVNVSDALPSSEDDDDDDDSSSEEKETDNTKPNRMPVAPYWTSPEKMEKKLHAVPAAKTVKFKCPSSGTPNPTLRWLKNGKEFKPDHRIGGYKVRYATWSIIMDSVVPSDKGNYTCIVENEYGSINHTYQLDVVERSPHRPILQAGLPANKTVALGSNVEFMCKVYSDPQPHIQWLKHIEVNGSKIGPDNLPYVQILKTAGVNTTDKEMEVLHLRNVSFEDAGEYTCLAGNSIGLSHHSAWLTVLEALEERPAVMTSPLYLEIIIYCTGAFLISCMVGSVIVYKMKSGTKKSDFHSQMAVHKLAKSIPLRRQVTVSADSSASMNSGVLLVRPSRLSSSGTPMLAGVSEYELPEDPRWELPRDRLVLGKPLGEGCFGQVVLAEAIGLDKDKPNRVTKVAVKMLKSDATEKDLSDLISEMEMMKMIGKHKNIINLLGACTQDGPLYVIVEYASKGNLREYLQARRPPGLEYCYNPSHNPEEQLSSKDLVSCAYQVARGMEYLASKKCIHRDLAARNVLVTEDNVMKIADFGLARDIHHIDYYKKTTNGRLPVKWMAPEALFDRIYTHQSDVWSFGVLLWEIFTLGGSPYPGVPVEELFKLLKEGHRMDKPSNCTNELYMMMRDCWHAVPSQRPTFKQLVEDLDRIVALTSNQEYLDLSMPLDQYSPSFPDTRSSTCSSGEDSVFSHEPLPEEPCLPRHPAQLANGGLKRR", "assay": "Inhibition of FGFR1 (unknown origin) in presence of [gamma-33P]ATP"}, "[3]": {"target": "Glycogen synthase kinase-3 beta (Homo sapiens, UniProt P49841)", "sequence (P49841 whole entry)": "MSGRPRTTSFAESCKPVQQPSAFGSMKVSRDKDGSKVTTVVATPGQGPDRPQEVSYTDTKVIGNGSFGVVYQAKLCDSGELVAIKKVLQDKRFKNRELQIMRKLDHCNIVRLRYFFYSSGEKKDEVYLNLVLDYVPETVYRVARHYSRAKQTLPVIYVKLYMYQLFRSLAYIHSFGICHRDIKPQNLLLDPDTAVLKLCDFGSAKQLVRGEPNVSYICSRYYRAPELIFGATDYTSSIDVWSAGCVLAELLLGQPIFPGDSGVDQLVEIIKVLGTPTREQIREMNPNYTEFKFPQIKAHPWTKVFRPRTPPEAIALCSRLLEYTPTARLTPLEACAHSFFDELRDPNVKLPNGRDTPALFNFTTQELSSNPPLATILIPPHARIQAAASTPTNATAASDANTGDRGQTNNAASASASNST", "assay": "Inhibition of GSK3beta (unknown origin) in presence of [gamma-33P]ATP"}, "[4]": {"target": "Tyrosine-protein kinase Lyn (Homo sapiens, UniProt P07948)", "sequence (P07948 whole entry)": "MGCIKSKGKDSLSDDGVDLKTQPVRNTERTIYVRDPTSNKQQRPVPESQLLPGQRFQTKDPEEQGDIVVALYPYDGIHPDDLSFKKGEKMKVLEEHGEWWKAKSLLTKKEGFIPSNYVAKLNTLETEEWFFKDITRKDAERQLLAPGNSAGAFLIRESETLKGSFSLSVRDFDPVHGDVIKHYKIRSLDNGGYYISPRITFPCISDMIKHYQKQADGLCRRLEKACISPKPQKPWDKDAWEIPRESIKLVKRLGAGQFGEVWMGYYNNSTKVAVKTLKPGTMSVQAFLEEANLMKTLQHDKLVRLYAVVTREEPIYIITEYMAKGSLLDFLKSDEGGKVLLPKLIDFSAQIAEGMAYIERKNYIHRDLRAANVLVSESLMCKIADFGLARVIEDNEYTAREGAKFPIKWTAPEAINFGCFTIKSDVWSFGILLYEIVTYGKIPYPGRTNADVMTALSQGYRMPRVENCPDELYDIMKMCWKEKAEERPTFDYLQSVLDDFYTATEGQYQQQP", "assay": "Inhibition of LYN (unknown origin) in presence of [gamma-33P]ATP"}, "[5]": {"target": "Protein kinase C beta type (Homo sapiens, UniProt P05771)", "assay": "Inhibition of PKC beta (unknown origin) in presence of [gamma-33P]ATP"}, "[6]": {"target": "Insulin receptor-related protein (Homo sapiens) (UniProt P14616)", "sequence (P14616 27-742 limits assumed)": "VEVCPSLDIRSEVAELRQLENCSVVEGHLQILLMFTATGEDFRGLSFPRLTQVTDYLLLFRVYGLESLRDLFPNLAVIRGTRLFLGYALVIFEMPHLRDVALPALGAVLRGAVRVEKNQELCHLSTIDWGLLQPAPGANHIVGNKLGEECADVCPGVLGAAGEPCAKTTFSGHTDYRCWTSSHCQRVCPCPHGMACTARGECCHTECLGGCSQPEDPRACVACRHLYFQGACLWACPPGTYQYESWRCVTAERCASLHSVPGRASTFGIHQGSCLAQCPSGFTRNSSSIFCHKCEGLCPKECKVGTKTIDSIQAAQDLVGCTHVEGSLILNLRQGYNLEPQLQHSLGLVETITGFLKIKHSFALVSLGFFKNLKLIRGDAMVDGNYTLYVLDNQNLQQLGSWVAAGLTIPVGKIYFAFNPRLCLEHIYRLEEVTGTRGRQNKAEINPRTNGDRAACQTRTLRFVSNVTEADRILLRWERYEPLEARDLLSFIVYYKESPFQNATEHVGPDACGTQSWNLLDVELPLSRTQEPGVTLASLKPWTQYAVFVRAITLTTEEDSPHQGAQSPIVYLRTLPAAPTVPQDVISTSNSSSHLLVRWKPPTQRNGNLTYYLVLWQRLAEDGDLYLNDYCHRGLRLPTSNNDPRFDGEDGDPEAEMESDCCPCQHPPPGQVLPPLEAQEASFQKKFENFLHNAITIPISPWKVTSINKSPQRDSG", "sequence (P14616 747-1297 limits assumed)": "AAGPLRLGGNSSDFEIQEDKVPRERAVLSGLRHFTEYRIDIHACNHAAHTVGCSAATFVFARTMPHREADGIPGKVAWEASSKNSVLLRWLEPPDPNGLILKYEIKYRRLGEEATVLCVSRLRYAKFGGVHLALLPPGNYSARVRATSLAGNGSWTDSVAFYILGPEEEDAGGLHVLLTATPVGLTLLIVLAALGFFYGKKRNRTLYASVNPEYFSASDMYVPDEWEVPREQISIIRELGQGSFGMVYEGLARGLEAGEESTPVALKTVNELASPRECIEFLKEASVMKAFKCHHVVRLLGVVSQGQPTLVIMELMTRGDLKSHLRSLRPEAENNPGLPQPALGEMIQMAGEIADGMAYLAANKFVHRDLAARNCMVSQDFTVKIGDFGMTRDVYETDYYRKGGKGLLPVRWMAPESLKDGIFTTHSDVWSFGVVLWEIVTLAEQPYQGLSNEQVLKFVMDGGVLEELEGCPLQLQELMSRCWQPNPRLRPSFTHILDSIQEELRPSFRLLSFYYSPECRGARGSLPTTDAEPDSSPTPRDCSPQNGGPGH", "assay": "Inhibition of N-terminal 6His-tagged recombinant human IRR (944 to 1266 residues) expressed in baculovirus infected Sf21 cells assessed as residual activity at 0.1 uM relative to control"}, "[7]": {"target": "Dual specificity mitogen-activated protein kinase kinase 6 (Homo sapiens) (UniProt P52564)", "assay": "Inhibition of N-terminal maltose binding protein-tagged human MKK6 (4 to end residues) expressed in E. coli assessed as residual activity at 0.1 uM relative to control"}, "[8]": {"target": "PAS domain-containing serine/threonine-protein kinase (Homo sapiens) (UniProt Q96RG2)", "sequence (Q96RG2 whole entry, the tested form may be a part)": "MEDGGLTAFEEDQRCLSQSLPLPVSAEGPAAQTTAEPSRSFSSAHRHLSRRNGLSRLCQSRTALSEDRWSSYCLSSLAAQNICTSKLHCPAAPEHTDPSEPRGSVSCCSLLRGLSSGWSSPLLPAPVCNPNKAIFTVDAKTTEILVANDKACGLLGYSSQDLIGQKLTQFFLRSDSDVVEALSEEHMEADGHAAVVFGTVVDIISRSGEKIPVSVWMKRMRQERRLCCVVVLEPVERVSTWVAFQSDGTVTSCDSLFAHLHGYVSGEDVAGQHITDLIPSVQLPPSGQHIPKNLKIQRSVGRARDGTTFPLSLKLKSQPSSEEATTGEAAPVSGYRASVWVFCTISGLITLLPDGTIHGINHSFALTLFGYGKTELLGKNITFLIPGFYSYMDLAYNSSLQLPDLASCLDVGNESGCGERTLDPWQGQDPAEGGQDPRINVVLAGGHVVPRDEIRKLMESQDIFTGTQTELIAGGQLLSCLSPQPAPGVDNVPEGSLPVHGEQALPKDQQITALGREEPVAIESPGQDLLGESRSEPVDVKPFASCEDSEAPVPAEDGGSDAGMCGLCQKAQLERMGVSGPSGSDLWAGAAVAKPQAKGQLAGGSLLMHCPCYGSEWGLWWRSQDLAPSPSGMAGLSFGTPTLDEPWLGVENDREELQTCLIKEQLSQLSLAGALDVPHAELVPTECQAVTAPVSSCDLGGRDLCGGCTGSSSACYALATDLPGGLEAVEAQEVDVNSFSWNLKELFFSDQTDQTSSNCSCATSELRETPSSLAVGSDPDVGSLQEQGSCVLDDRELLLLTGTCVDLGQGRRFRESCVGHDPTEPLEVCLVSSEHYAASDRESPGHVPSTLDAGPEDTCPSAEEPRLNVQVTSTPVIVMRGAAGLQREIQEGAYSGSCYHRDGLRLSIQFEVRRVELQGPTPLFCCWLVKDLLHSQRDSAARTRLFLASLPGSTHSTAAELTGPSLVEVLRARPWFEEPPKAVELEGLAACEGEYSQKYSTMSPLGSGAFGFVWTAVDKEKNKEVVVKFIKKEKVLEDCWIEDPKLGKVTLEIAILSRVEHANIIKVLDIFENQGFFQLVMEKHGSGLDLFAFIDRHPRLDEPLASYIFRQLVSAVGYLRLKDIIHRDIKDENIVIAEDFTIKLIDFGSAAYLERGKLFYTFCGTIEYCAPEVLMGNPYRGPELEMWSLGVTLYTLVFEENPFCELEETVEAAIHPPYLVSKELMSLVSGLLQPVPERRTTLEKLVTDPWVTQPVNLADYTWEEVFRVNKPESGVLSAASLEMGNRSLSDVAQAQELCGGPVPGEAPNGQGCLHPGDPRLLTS", "assay": "Inhibition of human PASK assessed as residual activity at 0.1 uM relative to control"}, "[9]": {"target": "Angiopoietin-1 receptor (Homo sapiens) (UniProt Q02763)", "assay": "Inhibition of N-terminal His6-tagged recombinant human Tie2 (771 to end residues) expressed in baculovirus infected Sf21 cells assessed as residual activity at 0.1 uM relative to control"}, "[10]": {"target": "Serine/threonine-protein kinase DCLK2 (Homo sapiens) (UniProt Q8N568)", "assay": "Inhibition of N-terminal 6His-tagged recombinant human DCAMKL2 (376 to end residues) expressed in baculovirus infected Sf21 cells assessed as residual activity at 1 uM relative to control"}, "[11]": {"target": "SRSF protein kinase 3 (Homo sapiens) (UniProt Q9UPE1)", "sequence (Q9UPE1 whole entry)": "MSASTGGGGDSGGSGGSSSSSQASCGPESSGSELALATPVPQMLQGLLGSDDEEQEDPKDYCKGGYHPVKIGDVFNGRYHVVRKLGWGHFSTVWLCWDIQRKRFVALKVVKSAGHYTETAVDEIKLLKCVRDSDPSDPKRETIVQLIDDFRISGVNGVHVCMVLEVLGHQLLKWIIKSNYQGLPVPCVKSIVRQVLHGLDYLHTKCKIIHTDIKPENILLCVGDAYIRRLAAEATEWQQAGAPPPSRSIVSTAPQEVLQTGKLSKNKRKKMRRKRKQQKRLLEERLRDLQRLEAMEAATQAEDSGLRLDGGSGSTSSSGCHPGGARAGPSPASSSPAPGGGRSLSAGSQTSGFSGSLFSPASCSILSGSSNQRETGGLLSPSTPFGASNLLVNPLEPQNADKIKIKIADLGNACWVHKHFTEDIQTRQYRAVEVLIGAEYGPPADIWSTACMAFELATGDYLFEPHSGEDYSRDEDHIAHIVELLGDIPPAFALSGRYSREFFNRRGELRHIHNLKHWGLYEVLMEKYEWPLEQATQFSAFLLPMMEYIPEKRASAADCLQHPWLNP", "assay": "Inhibition of N-terminal 6His-tagged recombinant human full-length MSSK1 expressed in baculovirus infected Sf21 cells assessed as residual activity at 1 uM relative to control"}, "[12]": {"target": "Mitogen-activated protein kinase 12 (Homo sapiens) (UniProt P53778)", "assay": "Inhibition of recombinant GST fusion protein corresponding to full-length human SAPK3 expressed in E. coli assessed as residual activity at 1 uM relative to control"}, "[13]": {"system": "SF-268", "assay": "Antiproliferative activity against human SF-268 cells assessed as inhibition of cell growth incubated for 72 hrs by cell-titer glo assay", "type": "functional, cell-based", "details": "SF-268, 72 h", "summary_of_the_method": "(§1)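 Cells from ATCC or ECACC, kept in supplier-recommended medium with 1% penicillin-streptomycin at 37°C, 5% CO₂. Seeded at 10,000–30,000/cm² (adherent) or 100,000/mL (nonadherent) in medium with 10% fetal calf serum. Dosed after 24 h in duplicate with serial dilutions. Viable cells read by CellTiter-Glo 72 h later. IC50 from sigmoidal fit. At least two independent experiments.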"}, "[14]": {"system": "U-118-MG", "assay": "Antiproliferative activity against human U-118-MG cells assessed as inhibition of cell growth incubated for 72 hrs by cell-titer glo assay", "type": "functional, cell-based"}, "[15]": {"system": "MFM-223", "assay": "Antiproliferative activity against human MFM-223 cells assessed as inhibition of cell growth incubated for 72 hrs by cell-titer glo assay", "type": "functional, cell-based", "details": "MFM-223, 72 h", "summary_of_the_method": "as §1"}, "[16]": {"system": "C-33-A", "assay": "Antiproliferative activity against human C-33-A cells assessed as inhibition of cell growth incubated for 72 hrs by cell-titer glo assay", "type": "functional, cell-based", "summary_of_the_method": "(§2)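 Cells seeded 10,000–30,000/cm² (adherent) or 100,000/mL (suspension) in medium with 10% fetal calf serum; after 24 h treated in duplicate with serial dilutions for 72 h. Viable cells read by CellTiter-Glo luminescence; IC50 from sigmoidal fit; at least two independent experiments.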"}, "[17]": {"system": "HCC 2998", "assay": "Antiproliferative activity against human HCC 2998 cells assessed as inhibition of cell growth incubated for 72 hrs by cell-titer glo assay", "type": "functional, cell-based", "details": "HCC 2998, 72 h", "summary_of_the_method": "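Cells seeded at 10,000–30,000/cm² (adherent) or 100,000/mL (nonadherent) in medium with 10% fetal calf serum; after 24 h, treated in duplicate with serial dilutions for 72 h. Viable cell number read by CellTiter-Glo luminescence; IC50 from sigmoidal fit; at least two independent experiments.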"}, "[18]": {"system": "786-0", "assay": "Antiproliferative activity against human 786-0 cells assessed as inhibition of cell growth incubated for 72 hrs by cell-titer glo assay", "type": "functional, cell-based", "details": "786-0, 72 h", "summary_of_the_method": "as §2"}, "[19]": {"system": "MIA PaCa-2", "assay": "Antiproliferative activity against human MIA PaCa-2 cells assessed as inhibition of cell growth incubated for 72 hrs by cell-titer glo assay", "type": "functional, cell-based", "details": "MIA PaCa-2, 72 h", "summary_of_the_method": "as §1"}, "[20]": {"system": "RS4-11", "assay": "Antiproliferative activity against human RS4-11 cells assessed as inhibition of cell growth incubated for 72 hrs by cell-titer glo assay", "type": "functional, cell-based", "details": "RS4-11, 72 h", "summary_of_the_method": "as §1"}, "[21]": {"assay": "Antiproliferative activity against human SUPM2 cells assessed as inhibition of cell growth incubated for 72 hrs by cell-titer glo assay", "type": "functional, cell-based", "details": "SUP-M2, 72 h"}, "[22]": {"system": "SU-DHL-8", "assay": "Antiproliferative activity against human SU-DHL-8 cells assessed as inhibition of cell growth incubated for 72 hrs by cell-titer glo assay", "type": "functional, cell-based", "details": "SU-DHL-8, 72 h"}, "[23]": {"system": "U-266", "assay": "Antiproliferative activity against human U-266 cells assessed as inhibition of cell growth incubated for 72 hrs by cell-titer glo assay", "type": "functional, cell-based", "details": "U-266, 72 h"}, "[24]": {"assay": "Volume of distribution at steady state in male cynomolgus monkey at 5 mg/kg, iv by LC-MS analysis", "type": "ADME, organism-based, Macaca fascicularis", "details": "in vivo, read-out: Vdss"}, "[25]": {"assay": "Half-life in male cynomolgus monkey at 5 mg/kg, iv by LC-MS analysis", "type": "ADME, organism-based, Macaca fascicularis", "details": "in vivo"}, "[26]": {"assay": "Half-life in Sprague-Dawley rat at 10 mg/kg, po by LC-MS analysis", "type": "ADME, organism-based", "details": "in vivo"}, "[27]": {"assay": "AUC in Sprague-Dawley rat at 10 mg/kg, po by LC-MS analysis", "type": "ADME, organism-based", "details": "in vivo"}, "[28]": {"system": "U2OS", "assay": "Induction of apoptosis in human U2OS cells assessed as colocalization of cells by measuring Histone H3 phosphorylation on Ser10 incubated for 24 hrs by DRAQ 5 staining based high content imaging assay relative to control", "type": "functional"}, "[29]": {"system": "A2780", "assay": "Induction of mitosis in human A2780 cells xenografted in nu/nu mouse assessed as increased Histone H3 phosphorylation on Ser10 at 60 mg/kg, po administered for 2 to 6 hrs by immunohistochemistry analysis", "type": "functional, organism-based", "details": "time 2-6 hrs"}, "[30]": {"system": "A2780", "assay": "Induction of mitosis in human A2780 cells xenografted in nu/nu mouse assessed as decreased Histone H3 phosphorylation on Ser10 at 60 mg/kg, po administered for 12 to 24 hrs by immunohistochemistry analysis", "type": "functional, organism-based", "details": "time lower […], time upper 24.0 hrs"}, "[31]": {"system": "A2780", "assay": "Induction of mitosis in human A2780 cells xenografted in nu/nu mouse assessed as decreased NPM phosphorylation on Thr199 at 60 mg/kg, po administered for 12 to 24 hrs by immunohistochemistry analysis", "type": "functional, organism-based", "details": "time lower […], time upper 24.0 hrs"}}, "note": "Calls of active or inactive are those of the source. The rule behind the calls is not given here.", "data": [{"smiles": "CN1CCN(c2ccc(OC(F)(F)F)c(Nc3ncc4c(n3)-c3c(c(C(N)=O)nn3CCO)CC4)c2)CC1", "note": "[ONVANSERTIB]", "values": [{"measurement": "IC50", "setting": "[1]", "result": "> 10", "unit": "µM"}, {"measurement": "IC50", "setting": "[2]", "result": "> 10", "unit": "µM"}, {"measurement": "IC50", "setting": "[3]", "result": "> 10", "unit": "µM"}, {"measurement": "IC50", "setting": "[4]", "result": "> 10", "unit": "µM"}, {"measurement": "IC50", "setting": "[5]", "result": "> 10", "unit": "µM"}, {"measurement": "Activity", "setting": "[6]", "result": 125, "unit": "%"}, {"measurement": "Activity", "setting": "[7]", "result": 131, "unit": "%"}, {"measurement": "Activity", "setting": "[8]", "result": 127, "unit": "%"}, {"measurement": "Activity", "setting": "[9]", "result": 113, "unit": "%"}, {"measurement": "Activity", "setting": "[10]", "result": 90, "unit": "%"}, {"measurement": "Activity", "setting": "[11]", "result": 89, "unit": "%"}, {"measurement": "Activity", "setting": "[12]", "result": 113, "unit": "%"}, {"measurement": "IC50", "setting": "[13]", "result": 90, "unit": "nM"}, {"measurement": "IC50", "setting": "[14]", "result": 220, "unit": "nM"}, {"measurement": "IC50", "setting": "[15]", "result": 10, "unit": "nM"}, {"measurement": "IC50", "setting": "[16]", "result": 61, "unit": "nM"}, {"measurement": "IC50", "setting": "[17]", "result": 132, "unit": "nM"}, {"measurement": "IC50", "setting": "[18]", "result": 129, "unit": "nM"}, {"measurement": "IC50", "setting": "[19]", "result": 112, "unit": "nM"}, {"measurement": "IC50", "setting": "[20]", "result": 43, "unit": "nM"}, {"measurement": "IC50", "setting": "[21]", "result": 43, "unit": "nM"}, {"measurement": "IC50", "setting": "[22]", "result": 31, "unit": "nM"}, {"measurement": "IC50", "setting": "[23]", "result": 40, "unit": "nM"}, {"measurement": "Vd", "setting": "[24]", "result": 2.9, "unit": "L/kg"}, {"measurement": "half-life", "setting": "[25]", "result": 300, "unit": "min"}, {"measurement": "half-life", "setting": "[26]", "result": 186, "unit": "min"}, {"measurement": "AUC", "setting": "[27]", "result": 46.4, "unit": "µM·h"}, {"measurement": "Activity", "setting": "[28]", "result": 13, "unit": "%"}, {"measurement": "Activity", "setting": "[29]", "result": "Active"}, {"measurement": "Activity", "setting": "[30]", "result": "Active"}, {"measurement": "Activity", "setting": "[31]", "result": "Active"}]}]}
